Activity calls are given as the source filed them.
Key:
[1] = biological target: G protein-coupled receptor kinase 3 (Homo sapiens) (UniProt P35626); assay: Inhibition of recombinant full-length human GRK3 at 10 uM using casein as substrate measured after 40 mins in presence of [gamma33P]ATP by scintillation counting method
[2] = biological target: Transcription initiation factor TFIID subunit 1 (Homo sapiens) (UniProt P21675); assay: Binding affinity to human partial length TAF1 bromodomain 2 (D1521 to D1656 residues) expressed in bacterial expression system at 1 uM by BROMOscan assay
Outline: (§1)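 BROMOscan bromodomain cross-screen run by an outside service, compound at 1 µM against 32 recombinant bromodomains. Binding given as percent of control.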

[3] = biological target: cGMP-dependent protein kinase 1 (Homo sapiens) (UniProt Q13976); assay: Inhibition of recombinant full-length human PKG1beta at 10 uM using RRRLSFAEPG as substrate measured after 40 mins in presence of [gamma33P]ATP by scintillation counting method
[4] = biological target: Serine/threonine-protein kinase pim-3 (Homo sapiens) (UniProt Q86V86); assay: Inhibition of recombinant human Pim3 (2 to end residues) at 10 uM using RSRHSSYPAGT as substrate measured after 40 mins in presence of [gamma33P]ATP by scintillation counting method
[5] = biological target: Mitogen-activated protein kinase 10 (Homo sapiens) (UniProt P53779); assay: Inhibition of recombinant full-length human JNK3 at 10 uM using peptide substrate measured after 40 mins in presence of [gamma33P]ATP by scintillation counting method
[6] = biological target: Mitogen-activated protein kinase kinase kinase kinase 4 (Homo sapiens) (UniProt O95819); assay: Inhibition of recombinant human MAP4K4 (1 to 328 residues) at 10 uM using RLGRDKYKTLRQIRQ as substrate measured after 40 mins in presence of [gamma33P]ATP by scintillation counting method
[7] = biological target: Serine/threonine-protein kinase pim-1 (Homo sapiens) (UniProt P11309); assay: Inhibition of recombinant full-length human Pim1 at 10 uM using KKRNRTLTV as substrate measured after 40 mins in presence of [gamma33P]ATP by scintillation counting method
[8] = biological target: Activin receptor type-1B (Homo sapiens) (UniProt P36896); assay: Inhibition of recombinant human ALK4 (150 to end residues) at 10 uM using casein as substrate measured after 40 mins in presence of [gamma33P]ATP by scintillation counting method
[9] = biological target: Serine/threonine-protein kinase PAK 4 (Homo sapiens) (UniProt O96013); assay: Inhibition of recombinant human PAK4 (295 to end residues) at 10 uM using myelin basic protein as substrate measured after 40 mins in presence of [gamma33P]ATP by scintillation counting method
[10] = biological target: Cyclin-dependent kinase 14/Cyclin-Y (Homo sapiens) (UniProt O94921+Q8ND76); assay: Inhibition of human CDK14/cyclinY at 10 uM by radiometric method; type: protein-complex assay
Outline: (§2)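 Kinase panel of 422 kinases screened by Eurofins KinaseProfiler at a single test-compound concentration of 10 µM.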

[11] = test system: Epidermal growth factor receptor (Homo sapiens), P00533 [L861Q]; assay: Inhibition of recombinant human EGFR L861Q mutant (696 to end residues) at 10 uM using poly(Glu, Tyr) 4:1 as substrate measured after 40 mins in presence of [gamma33P]ATP by scintillation counting method
[12] = biological target: MAP/microtubule affinity-regulating kinase 3 (Homo sapiens) (UniProt P27448); assay: Inhibition of recombinant full-length human MARK3 at 10 uM using KKKVSRSGLYRSPSMPENLNRPR as substrate measured after 40 mins in presence of [gamma33P]ATP by scintillation counting method
[13] = biological target: Tribbles homolog 2 (Homo sapiens) (UniProt Q92519); assay: Inhibition of recombinant full-length human TRB2 at 10 uM using RRRFRPASPLRGPPK as substrate measured after 120 mins in presence of [gamma33P]ATP by scintillation counting method
[14] = biological target: Protein-tyrosine kinase 2-beta (Homo sapiens) (UniProt Q14289); assay: Inhibition of recombinant full-length human Pyk2 at 10 uM using poly(Glu, Tyr) 4:1 as substrate measured after 40 mins in presence of [gamma33P]ATP by scintillation counting method
[15] = biological target: Mitogen-activated protein kinase 11 (Homo sapiens) (UniProt Q15759); assay: Inhibition of recombinant full-length human SAPK2b at 10 uM using myelin basic protein as substrate measured after 40 mins in presence of [gamma33P]ATP by scintillation counting method
[16] = biological target: Bromodomain-containing protein 2 (Homo sapiens) (UniProt P25440); assay: Binding affinity to human partial length BRD2 bromodomain 1 long isoform (K71 to N194 residues) expressed in bacterial expression system at 1 uM by BROMOscan assay; outline: as §1
[17] = biological target: Interleukin-1 receptor-associated kinase 1 (Homo sapiens) (UniProt P51617); assay: Inhibition of recombinant human IRAK1 (194 to end residues) at 10 uM using myelin basic protein as substrate measured after 40 mins in presence of [gamma33P]ATP by scintillation counting method
[18] = biological target: NUAK family SNF1-like kinase 1 (Homo sapiens) (UniProt O60285); assay: Inhibition of recombinant human ARK5 (2 to end residues) at 10 uM using KKKVSRSGLYRSPSMPENLNRPR as substrate measured after 40 mins in presence of [gamma33P]ATP by scintillation counting method
[19] = biological target: Phosphatidylinositol 3-kinase C2 domain-containing subunit gamma (Homo sapiens) (UniProt O75747); assay: Inhibition of recombinant human PI3KC2gamma (468 to 1203 residues) at 10 uM using phosphatidylinositol as substrate measured after 40 mins by HTRF assay
[20] = biological target: Dual specificity protein kinase CLK4 (Homo sapiens) (UniProt Q9HAZ1); assay: Inhibition of recombinant human CLK4 (128 to end residues) at 10 uM using YRRAAVPPSPSLSRHSSPHQS(p)EDEEE as substrate measured after 40 mins in presence of [gamma33P]ATP by scintillation counting method
[21] = species: Mus musculus; assay: Inhibition of recombinant mouse ARG M982V/A562 mutant (27 to end residues) at 10 uM using EAIYAAPFAKKK as substrate measured after 40 mins in presence of [gamma33P]ATP by scintillation counting method
[22] = biological target: MAP kinase-interacting serine/threonine-protein kinase 2 (Homo sapiens) (UniProt Q9HBH9); assay: Inhibition of recombinant full-length human Mnk2 at 10 uM using myelin basic protein as substrate measured after 40 mins in presence of [gamma33P]ATP by scintillation counting method
[23] = species: Homo sapiens; assay: Inhibition of recombinant full-length human PI3K p110delta/p85alpha N253S mutant at 10 uM using phosphatidylinositol-4, 5-bisphosphate as substrate measured after 40 mins by fluorescence assay
[24] = biological target: Tyrosine-protein kinase Srms (Homo sapiens) (UniProt Q9H3Y6); assay: Inhibition of human SRMS at 10 uM by radiometric method; outline: as §2
[25] = biological target: High affinity nerve growth factor receptor (Homo sapiens) (UniProt P04629); assay: Inhibition of human TrkA (440 to end residues) using KKKSPGEYVNIEFG as substrate measured after 40 mins in presence of [gamma33P]ATP by scintillation counting method

Sequence of Tribbles homolog 2 (Homo sapiens) (Q92519 whole entry): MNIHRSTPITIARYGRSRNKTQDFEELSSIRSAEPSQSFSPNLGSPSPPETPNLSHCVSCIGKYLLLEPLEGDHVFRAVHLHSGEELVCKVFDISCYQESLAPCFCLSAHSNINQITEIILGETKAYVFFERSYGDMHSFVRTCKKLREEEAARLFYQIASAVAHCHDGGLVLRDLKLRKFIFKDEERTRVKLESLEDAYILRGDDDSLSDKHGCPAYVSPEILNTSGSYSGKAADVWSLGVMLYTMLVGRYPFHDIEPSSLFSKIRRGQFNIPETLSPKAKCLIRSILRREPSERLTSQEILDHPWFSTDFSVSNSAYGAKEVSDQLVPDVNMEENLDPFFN
Sequence of Serine/threonine-protein kinase PAK 4 (Homo sapiens) (O96013 whole entry, looked up): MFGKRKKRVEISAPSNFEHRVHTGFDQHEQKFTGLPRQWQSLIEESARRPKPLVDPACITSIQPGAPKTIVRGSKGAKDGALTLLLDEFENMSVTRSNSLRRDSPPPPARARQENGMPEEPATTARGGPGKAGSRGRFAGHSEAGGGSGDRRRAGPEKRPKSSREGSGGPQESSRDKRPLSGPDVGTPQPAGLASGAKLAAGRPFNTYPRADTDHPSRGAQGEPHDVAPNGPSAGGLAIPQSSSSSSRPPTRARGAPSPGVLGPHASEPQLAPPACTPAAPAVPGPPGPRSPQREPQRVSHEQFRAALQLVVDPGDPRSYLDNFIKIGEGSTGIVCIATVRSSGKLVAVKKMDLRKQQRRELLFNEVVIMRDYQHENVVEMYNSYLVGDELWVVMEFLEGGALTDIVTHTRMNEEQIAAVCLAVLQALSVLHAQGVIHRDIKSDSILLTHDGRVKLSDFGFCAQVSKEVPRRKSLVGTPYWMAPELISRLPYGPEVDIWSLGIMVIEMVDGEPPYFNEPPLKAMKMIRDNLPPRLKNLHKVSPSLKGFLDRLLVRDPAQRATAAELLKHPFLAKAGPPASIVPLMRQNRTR
Sequence of Protein-tyrosine kinase 2-beta (Homo sapiens) (Q14289 whole entry, looked up): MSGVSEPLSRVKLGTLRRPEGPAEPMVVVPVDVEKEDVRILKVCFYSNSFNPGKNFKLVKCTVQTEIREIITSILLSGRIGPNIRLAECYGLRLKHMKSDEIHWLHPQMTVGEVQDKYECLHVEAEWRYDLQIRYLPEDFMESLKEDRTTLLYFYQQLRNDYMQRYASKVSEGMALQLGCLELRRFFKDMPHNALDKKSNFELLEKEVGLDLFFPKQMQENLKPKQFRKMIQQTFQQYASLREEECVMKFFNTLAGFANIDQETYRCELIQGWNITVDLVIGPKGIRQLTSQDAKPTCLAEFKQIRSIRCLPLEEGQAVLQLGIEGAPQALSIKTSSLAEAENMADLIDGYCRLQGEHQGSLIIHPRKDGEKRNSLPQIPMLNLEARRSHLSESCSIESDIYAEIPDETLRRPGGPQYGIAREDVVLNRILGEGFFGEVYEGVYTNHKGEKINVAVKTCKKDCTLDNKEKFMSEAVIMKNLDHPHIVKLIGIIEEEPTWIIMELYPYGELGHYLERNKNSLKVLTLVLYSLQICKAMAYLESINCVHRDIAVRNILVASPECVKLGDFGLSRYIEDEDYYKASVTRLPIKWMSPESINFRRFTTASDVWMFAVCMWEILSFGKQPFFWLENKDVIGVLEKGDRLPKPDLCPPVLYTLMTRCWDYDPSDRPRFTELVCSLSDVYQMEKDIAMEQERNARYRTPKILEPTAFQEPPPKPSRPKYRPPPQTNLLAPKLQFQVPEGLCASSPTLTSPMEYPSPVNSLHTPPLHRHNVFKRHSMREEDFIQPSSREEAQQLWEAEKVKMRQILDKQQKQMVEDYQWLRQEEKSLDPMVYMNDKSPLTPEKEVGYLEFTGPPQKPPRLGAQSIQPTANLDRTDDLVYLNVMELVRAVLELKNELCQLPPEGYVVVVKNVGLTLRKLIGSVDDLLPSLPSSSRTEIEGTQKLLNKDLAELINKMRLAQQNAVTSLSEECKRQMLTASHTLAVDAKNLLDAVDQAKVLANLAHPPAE
Sequence of NUAK family SNF1-like kinase 1 (Homo sapiens) (O60285 whole entry, the tested form may be a part): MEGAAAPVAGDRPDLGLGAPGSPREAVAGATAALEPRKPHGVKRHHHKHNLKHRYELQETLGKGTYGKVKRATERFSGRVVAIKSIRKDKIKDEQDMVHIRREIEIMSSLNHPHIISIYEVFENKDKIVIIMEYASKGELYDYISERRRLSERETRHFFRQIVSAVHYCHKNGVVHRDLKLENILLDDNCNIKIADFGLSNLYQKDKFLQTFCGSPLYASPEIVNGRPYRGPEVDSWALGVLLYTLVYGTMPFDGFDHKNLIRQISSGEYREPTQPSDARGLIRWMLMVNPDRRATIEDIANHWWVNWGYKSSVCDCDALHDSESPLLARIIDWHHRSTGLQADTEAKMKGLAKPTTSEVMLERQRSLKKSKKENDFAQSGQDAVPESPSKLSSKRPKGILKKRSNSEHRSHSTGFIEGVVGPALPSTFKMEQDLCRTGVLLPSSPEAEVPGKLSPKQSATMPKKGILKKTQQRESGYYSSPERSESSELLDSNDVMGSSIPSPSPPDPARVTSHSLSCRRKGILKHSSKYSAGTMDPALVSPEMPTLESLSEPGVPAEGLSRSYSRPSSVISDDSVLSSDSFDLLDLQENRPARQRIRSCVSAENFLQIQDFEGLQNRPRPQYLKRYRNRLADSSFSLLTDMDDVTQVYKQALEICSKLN
Sequence of Interleukin-1 receptor-associated kinase 1 (Homo sapiens) (P51617 whole entry, looked up): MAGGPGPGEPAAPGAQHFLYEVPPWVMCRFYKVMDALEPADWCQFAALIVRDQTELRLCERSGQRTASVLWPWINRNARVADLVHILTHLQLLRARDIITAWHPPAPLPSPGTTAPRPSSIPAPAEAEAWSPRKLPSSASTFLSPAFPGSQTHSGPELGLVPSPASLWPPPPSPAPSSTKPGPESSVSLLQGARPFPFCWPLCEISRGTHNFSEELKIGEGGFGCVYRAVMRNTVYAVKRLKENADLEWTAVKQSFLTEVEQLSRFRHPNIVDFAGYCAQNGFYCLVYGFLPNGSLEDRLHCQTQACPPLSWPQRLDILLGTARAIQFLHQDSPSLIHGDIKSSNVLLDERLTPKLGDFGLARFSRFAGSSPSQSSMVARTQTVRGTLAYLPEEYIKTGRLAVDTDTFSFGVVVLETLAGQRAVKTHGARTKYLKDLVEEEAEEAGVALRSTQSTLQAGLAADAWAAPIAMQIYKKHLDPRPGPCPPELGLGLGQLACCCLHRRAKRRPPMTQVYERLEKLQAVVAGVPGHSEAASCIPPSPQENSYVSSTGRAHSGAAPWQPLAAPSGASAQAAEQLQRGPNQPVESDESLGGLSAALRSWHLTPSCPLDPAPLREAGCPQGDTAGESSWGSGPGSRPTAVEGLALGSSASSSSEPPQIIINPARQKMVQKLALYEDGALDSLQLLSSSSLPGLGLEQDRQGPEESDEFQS
Sequence of Epidermal growth factor receptor (Homo sapiens), P00533 [L861Q] (P00533 whole entry L861Q): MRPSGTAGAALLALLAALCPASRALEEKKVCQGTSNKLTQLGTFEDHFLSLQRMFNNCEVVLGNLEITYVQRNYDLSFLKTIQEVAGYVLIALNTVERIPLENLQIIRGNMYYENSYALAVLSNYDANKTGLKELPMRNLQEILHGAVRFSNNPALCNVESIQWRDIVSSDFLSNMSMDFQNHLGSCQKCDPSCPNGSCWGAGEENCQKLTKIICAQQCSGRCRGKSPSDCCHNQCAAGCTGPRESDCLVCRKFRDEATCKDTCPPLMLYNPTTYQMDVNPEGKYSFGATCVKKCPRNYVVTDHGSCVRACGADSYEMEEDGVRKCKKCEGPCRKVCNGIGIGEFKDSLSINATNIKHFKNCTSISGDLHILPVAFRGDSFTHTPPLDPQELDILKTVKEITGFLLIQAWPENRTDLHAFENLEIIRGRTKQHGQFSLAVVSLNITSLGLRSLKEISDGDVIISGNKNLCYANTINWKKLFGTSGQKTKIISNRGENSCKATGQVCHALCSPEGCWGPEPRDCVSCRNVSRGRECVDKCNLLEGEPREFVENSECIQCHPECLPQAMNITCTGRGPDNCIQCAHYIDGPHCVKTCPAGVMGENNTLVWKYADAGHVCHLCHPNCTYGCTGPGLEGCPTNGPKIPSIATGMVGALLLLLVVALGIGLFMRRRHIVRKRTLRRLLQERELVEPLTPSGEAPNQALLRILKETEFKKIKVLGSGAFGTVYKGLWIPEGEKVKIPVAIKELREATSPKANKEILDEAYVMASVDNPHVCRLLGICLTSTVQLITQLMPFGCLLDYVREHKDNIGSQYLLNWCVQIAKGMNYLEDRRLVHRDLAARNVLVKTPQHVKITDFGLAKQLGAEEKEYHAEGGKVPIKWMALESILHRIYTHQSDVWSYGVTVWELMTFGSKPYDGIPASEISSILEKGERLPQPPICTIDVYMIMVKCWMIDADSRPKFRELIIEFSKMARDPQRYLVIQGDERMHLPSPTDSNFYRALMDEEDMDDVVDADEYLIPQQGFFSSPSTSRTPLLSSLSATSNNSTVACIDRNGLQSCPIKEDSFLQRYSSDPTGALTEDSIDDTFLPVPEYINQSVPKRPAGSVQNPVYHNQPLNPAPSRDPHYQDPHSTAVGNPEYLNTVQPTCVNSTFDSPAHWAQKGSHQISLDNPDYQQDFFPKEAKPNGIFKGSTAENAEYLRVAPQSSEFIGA

CN1C[C@H](Nc2nc3cc[nH]c3c(=O)n2C)C[C@H](c2ccc3c(c2)OCCO3)C1
inactive: inhibition [1] | Activity [2] | inhibition [3] | inhibition [4] | inhibition [5] | inhibition [6] | inhibition [7] | inhibition [8] | inhibition [9] | inhibition [10] | inhibition [11] | inhibition [12] | inhibition [13] | inhibition [14] | inhibition [15] | Activity [16] | inhibition [17] | inhibition [18] | inhibition [19] | inhibition [20] | inhibition [21] | inhibition [22] | inhibition [23] | inhibition [24] | inhibition [25]

— ChEMBL document CHEMBL4350961, “Discovery of Pyrrolo[3,2- d]pyrimidin-4-one Derivatives as a New Class of Potent and Cell-Active Inhibitors of P300/CBP-Associated Factor Bromodomain” (J Med Chem, 2019)
